Source: PubChem (several laboratories)
MDM2 E3 inh = blocks human Mdm2 ubiquitin ligase activity | Q00987 | cell-based MDM2 ubiquitination luciferase reporter, 2 h; 0 = plate control, 100 = twice control, blank-subtracted | signal enhancement, % at 5 µM | hit rate 0.11% among 210,000 | AID 1230;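 active = signal enhancement of 30% or more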;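 note: luminescence tracks abundance of the self-degrading MDM2-luciferase fusion protein; higher signal means inhibition of MDM2 E3 ligase activity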
Target sequence (Q00987 whole entry, looked up, the tested form may be a part): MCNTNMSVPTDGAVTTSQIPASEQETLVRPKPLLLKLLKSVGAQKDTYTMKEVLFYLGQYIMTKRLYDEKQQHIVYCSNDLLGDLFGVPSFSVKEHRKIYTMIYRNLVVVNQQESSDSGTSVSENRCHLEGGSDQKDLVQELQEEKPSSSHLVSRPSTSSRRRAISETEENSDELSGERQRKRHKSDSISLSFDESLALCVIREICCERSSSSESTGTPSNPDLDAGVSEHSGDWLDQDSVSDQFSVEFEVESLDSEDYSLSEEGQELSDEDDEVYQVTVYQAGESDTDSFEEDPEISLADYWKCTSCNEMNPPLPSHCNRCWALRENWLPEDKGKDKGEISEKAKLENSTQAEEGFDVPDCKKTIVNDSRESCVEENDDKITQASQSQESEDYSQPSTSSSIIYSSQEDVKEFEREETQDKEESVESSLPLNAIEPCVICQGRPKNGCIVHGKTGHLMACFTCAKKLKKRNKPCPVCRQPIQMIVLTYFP
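Assay system: stable mammalian line carrying autodegrading MDM2–luciferase fusion reporter; amount: 2000 cells seeded into each well; buffer or medium: DMEM; benchmarks: plate control and blank wells; signal: luciferase luminescence; timing: 2 h compound exposure at 37 °C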
S1P4 antag = antagonists of human S1P4 receptor | S1P4-expressing cells, antagonist mode, reporter read-out | inhibition, % at 4.98 µM | hit rate 0.26% among 220,000 | AID 1510 | O95977; in the data active = inhibition above about 29%;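 note: 0% = wells stimulated with agonist and 100% = vehicle wells without agonist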
L major viab = reduces viability of Leishmania major promastigotes. resazurin fluorescence viability. inhibition, % at 10 µM. hit rate 9% among 200,000; in the data active = inhibition above about 50%;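 note: promastigotes grown with compound for 44 hours at 28 °C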
S1P3 antag-1 = blocks the human S1P3 receptor | Q99500 | CHO S1P3 NFAT-BLA reporter, FRET fluorescence, antagonist mode | inhibition, % at 4.98 µM | hit rate 0.27% among 170,000 | AID 485;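 active = inhibition above the plate cutoff, the mean inhibition of test wells on that plate plus 3 SD, cut at about 28% in these data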;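 note: cells challenged with S1P at its EC80 of 0.8 µM; blue over green emission ratio from cleaved BLA substrate after 4 h stimulation; 0% = S1P-stimulated wells and 100% = unstimulated DMSO-only wells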
S1P4 agonist = agonists of human S1P4 receptor; hit rate 0.35% among 220,000; activation, % at 4.98 µM; S1P4-expressing cell line, agonist reporter assay; in the data active = activation above about 11%;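 note: 0% = DMSO vehicle and 100% = reference agonist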
S1P3 antag-2 = confirmation of human S1P3 receptor antagonists. shares compounds with S1P3 antag-1. inhibition, % at 4.98 µM. hit rate 30% among 240. CHO S1P3 NFAT-BLA reporter, FRET, antagonist mode. AID 1429;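 active = inhibition above the hit threshold that was computed for the earlier primary screen, cut at about 30% in these data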;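 note: 0% = S1P-stimulated wells and 100% = unstimulated DMSO-only wells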
* = called active by the depositor; . = no result given; ! = repeats disagree. Many of the other results were omitted from the sample, so hits are more common in it than they were.

SMILES | MDM2 E3 inh | S1P4 antag | L major viab | S1P3 antag-1 | S1P4 agonist | S1P3 antag-2
CCN(CC)S(=O)(=O)c1cccc(C(=O)N/N=C/c2ccc(N3CCOCC3)cc2)c1 | -7 | -1 | -2 | 1 | -1 | .
[O-]/C(=C(\C(=S)NCc1ccccc1)[n+]1ccccc1)c1ccc(Cl)s1 | 1 | -16 | -9 | -6 | 2 | .
CC(C)(C)c1cc(C(=O)Nc2ccc(F)cc2)n(Cc2ccc(F)cc2)n1 | -31 | 11 | . | 30* | 0 | 24
C=CCn1c(O)c(C=Nc2ccc(CN3CCCCC3)cc2)c(=O)[nH]c1=S | 1 | -18 | . | 42* | 0 | -6
Cc1cccc(C(=O)N[C@H](C(=O)Nc2ccc(C)c(S(=O)(=O)N(C)C)c2)C(C)C)c1 | 3 | -10 | 9 | -8 | -1 | .
COC(=O)CSc1ccc(S(=O)(=O)N2CCCCCC2)cc1[N+](=O)[O-] | 5 | 7 | 10 | -5 | 1 | .
O=S(=O)(c1cccc2nsnc12)N1CCc2ccccc21 | -25 | -2 | 7 | -9 | 0 | .
COC(=O)c1ccc(NC(=S)N2CCN(Cc3ccccc3)CC2)cc1 | -2 | -8 | 10 | . | 1 | .
Cc1ccccc1OCc1nnc(SCC(=O)Nc2ccc3nc(SCC(=O)Nc4ccccc4)sc3c2)n1C | -9 | 0 | -5 | 3 | 1 | .
Cc1nn(C)c(C)c1CN(Cc1nc(CCC(C)C)no1)C(C)C | -21 | -4 | 0 | 32* | -1 | 13
NC(=O)c1ccc(NC(=O)CSC2=Nc3ccccc3C3CC=NN23)cc1 (configuration not stated) | -10 | 1 | 17 | . | -3 | .
S=C(NCCN1CCOCC1)N/N=C/c1ccccc1 | -9 | -8 | 1 | . | 0 | .
CCc1nnc(NS(=O)(=O)c2ccc(N3C(=O)c4ccc(C(=O)O)cc4C3=O)cc2)s1 | -24 | -2 | -14 | 2 | 2 | .
COc1cc(/C=C2\SC(=O)N(c3ccc(O)cc3)C2=O)cc(OC)c1OC | -1 | -19 | . | 31* | 3 | -1
COc1ccc(OCCN2C(=O)NC3(CCc4ccccc4C3)C2=O)cc1 (configuration not stated) | -9 | -8 | -5 | -13 | -1 | .
COc1ccc(C(=O)NCc2ccc(-n3cccc3)cc2)cc1OC | -3 | -2 | 3 | 41* | 1 | -15
Cc1cc(C)nc(NCCCc2ccccc2)n1 | 6 | -25 | 0 | 12 | 0 | .
Cc1ccc(NC(=O)C(C)c2ccc([N+](=O)[O-])cc2)cc1Cl (configuration not stated) | -13 | 11 | 56* | 49* | 0 | 48*
Cc1ccc(Oc2ccc(C=O)cn2)cc1 | -12 | -19 | 2 | 34* | -1 | -19
Cc1c(C(=O)Nc2ccc3c(c2)OCO3)sc2ncn(CC(=O)N3CC(C)CC(C)C3)c(=O)c12 (configuration not stated) | -17 | 3 | -10 | . | -2 | .
Cc1cccc(C2(c3cccc(C)c3)CC2C(=O)Nc2ccc([N+](=O)[O-])cc2O)c1 (configuration not stated) | 0 | -1 | 99* | 76* | 1 | 73*
S=c1[nH]ccn1-c1ccccc1Cl | -15 | -3 | . | 73*! | 0 | -13
Cc1cc(C(=O)OC(C(=O)Nc2ccc(C)c(Cl)c2)c2ccccc2)c(C)o1 (configuration not stated) | -12 | 1 | 13 | 53* | 0 | 40*
O=C(NCc1ccco1)C(=S)N1CCCCC1 | -4 | 3 | -3 | 28* | 2 | -10
CC(C)CNC(=O)c1cccc(NC(=O)Cc2ccc(Br)cc2)c1 | -7 | -14 | 0 | 30* | 0 | -14
SMILES | MDM2 E3 inh | S1P4 antag | L major viab | S1P3 antag-1 | S1P4 agonist | S1P3 antag-2
CC(C)(C)c1ccc(CNc2ccc([N+](=O)[O-])cn2)cc1 | 0 | -12 | 8 | 30* | -2 | 15
O=C(Nc1ccc(Cl)cc1)Nc1cccc2nsnc12 | . | 0 | . | 29* | -1 | 16
Cn1c(CCN2CCCCC2)nc2cc(NS(=O)(=O)c3ccc(Cl)cc3)ccc21 | -8 | . | . | -51 | . | .
Cc1ccccc1OCC(=O)NCC(=O)N/N=C/c1cccc([N+](=O)[O-])c1 | -5 | 1 | 4 | 7 | 0 | .
O=C1N=C(N2CCc3ccccc3C2)S/C1=C\c1cccc(O)c1 | -7 | -10 | 2 | 1 | 4 | .
CNC(=S)N(CCc1c(C)[nH]c2ccc(C)cc12)Cc1cccs1 | 0 | -7 | 46 | 5 | 3 | .
Cc1ccc(Nc2nc(-c3cccnc3)nc3ccccc23)cc1 | 2 | -4 | . | 35* | 1 | 14
O=[N+]([O-])c1ccc(/C=C/C2=NN(c3ccccc3)C(c3ccco3)C2)o1 (configuration not stated) | -8 | -11 | 42 | 38* | 1 | 9
CC1(C)CC(=O)C(C(=O)C2CCN(S(=O)(=O)c3ccccc3)CC2)C(=O)C1 | -23 | -3 | -5 | 3 | 0 | .
COc1ccc2cc3cc(C(=O)NCc4cccnc4)oc3nc2c1 | -14 | -8 | 15 | 30* | -1 | -3
CNc1nc(Nc2ccccc2)nc(OCC(F)(F)F)n1 | -7 | -6 | 6 | 39* | -1 | -5
O=C(NC(=O)N1CCN(c2ccc([N+](=O)[O-])cn2)CC1)c1c(Cl)cccc1Cl | 0 | 2 | . | 3 | 2 | .
CCCCCCn1c(=O)[nH]c2c(c1=O)CCC2 | 5 | -16 | . | -12 | 0 | .
CNc1nc2cc([N+](=O)[O-])c([N+](=O)[O-])cc2nc1NC | -16 | -6 | 3 | 54* | -2 | 34*
Cc1ccc(NC(=O)C(OC(=O)c2ccccc2Cl)c2ccccc2)cc1Cl (configuration not stated) | 8 | -16 | 3 | 29* | 2 | 40*
O=C(Nc1ccccc1C(=O)NC(Cc1ccccc1)C(=O)NC1CCCCCC1)c1ccccc1 (configuration not stated) | -14 | -3 | 47 | . | -1 | .
CC1CC(C)CN(c2ccc(C(=O)NCc3ccc4c(c3)OCO4)cc2[N+](=O)[O-])C1 (configuration not stated) | -10 | -3 | 6 | 18 | -1 | .
CCCCCCCCCn1ccc(=N)cc1 | -51 | -7 | . | 30* | 2 | 3
CCCCC(=O)Nc1nnn(CCC)n1 | -9 | -18 | -10 | -14 | -1 | .
C/C(=N\Nc1ccc([N+](=O)[O-])cc1)c1ccc(O)cc1 | -5 | 23 | 22 | 34* | 0 | 27
Cc1cc(C)nc(SCC(=O)Nc2ccnc3ccccc23)n1 | -43 | -11 | 0 | 30* | -1 | 8
O=C(COc1ccc([N+](=O)[O-])cc1)Nc1ccc(C(=O)NCc2cccnc2)cc1 | 1 | 1 | 1 | . | 0 | .
CCc1c(C)c(C#N)c2nc3ccccc3n2c1N(C)C | -22 | 9 | 16 | 16 | 0 | .
Cc1cccc(NC(=O)C2CCCN2S(=O)(=O)c2cccc3cccnc23)c1 (configuration not stated) | -6 | -23 | -5 | -1 | -1 | .
O=C(CCc1ccccc1)Nc1ccc(S(=O)(=O)N2CCCC2)cc1 | 6 | -23 | 0 | -26 | 1 | .
O=C(Nc1ccc(F)cc1F)c1c(C(F)(F)F)ccnc1Oc1ccc(Cl)cc1 | -3 | -1 | . | 44* | -2 | 55*
